High-throughput results from PubChem BioAssay.
CHO parental Ca: ATP-evoked calcium signal inhibitors, parental CHO, primary screen, counter-screen for OX1R antagonist project, cell-based, fluorescence, Fluo-8 calcium dye; parental CHO-K1, ATP-induced calcium, Fluo-8 fluorescence; actives 0.63% (n = 330,000); inhibition, % at 5.6 µM; AID 463079, 2010;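 active = inhibition above that plate's mean sample inhibition plus 3 SD, cut at about 26% in these data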
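material = parental CHO cells | also added = ATP as calcium-mobilizing challenge | dosing = single point at 5.6 µM | detection = intracellular calcium via Fluo-8 no-wash fluorescent dye | read-out = % inhibition | benchmarks = low control ATP plus DMSO, high control DMSO only | repeats = one well per compound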
OX1R antag-1: OX1R (HCRTR1) antagonists, primary screen, fluorescence, CHO/OX1R cells, Fluo-8 calcium, orexin A; Orexin/Hypocretin receptor type 1 (Homo sapiens), O43613; Fluo-8 calcium fluorescence; inhibition, % at 5 µM; actives 0.43% (n = 330,000);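 active = inhibition above its plate's threshold, mean inhibition of all tested compounds on the plate plus 3 SD, cut at about 37% in these data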
Target sequence (O43613 whole entry, looked up): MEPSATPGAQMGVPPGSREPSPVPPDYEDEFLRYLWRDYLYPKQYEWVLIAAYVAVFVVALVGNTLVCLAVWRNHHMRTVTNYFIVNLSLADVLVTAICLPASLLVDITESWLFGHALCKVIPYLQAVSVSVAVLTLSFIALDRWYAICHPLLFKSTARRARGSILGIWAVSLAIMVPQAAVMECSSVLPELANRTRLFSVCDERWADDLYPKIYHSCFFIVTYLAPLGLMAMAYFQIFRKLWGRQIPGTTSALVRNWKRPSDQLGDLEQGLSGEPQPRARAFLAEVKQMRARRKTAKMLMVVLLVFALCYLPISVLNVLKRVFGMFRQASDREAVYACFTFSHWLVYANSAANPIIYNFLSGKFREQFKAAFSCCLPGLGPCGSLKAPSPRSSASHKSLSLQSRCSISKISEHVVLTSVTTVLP
OX1R antag-2: antagonists of human orexin 1 receptor (OX1R) | Orexin/Hypocretin receptor type 1 (Homo sapiens), O43613 | OX1R-expressing cells, FRET antagonist read-out | inhibition, % at 6.6 µM | actives 1.8% (n = 330,000); in the data active = inhibition mostly above about 38%, no sharp cut-off; inactive = mostly below about 40%
TAAR1 antagonist: human TAAR1 antagonists, primary screen, Fluo-8 calcium fluorescence, CHO RD-HGA16 cells; Trace amine-associated receptor 1 (Homo sapiens), Q96RJ0; antagonist; inhibition, % at 3 µM; actives 1.5% (n = 360,000); AID 624466, 2012;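 active = inhibition above a per-plate cutoff, the mean inhibition of test compounds on that plate plus 3 SD, cut at about 49% in these data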
Target sequence (Q96RJ0 whole entry, looked up): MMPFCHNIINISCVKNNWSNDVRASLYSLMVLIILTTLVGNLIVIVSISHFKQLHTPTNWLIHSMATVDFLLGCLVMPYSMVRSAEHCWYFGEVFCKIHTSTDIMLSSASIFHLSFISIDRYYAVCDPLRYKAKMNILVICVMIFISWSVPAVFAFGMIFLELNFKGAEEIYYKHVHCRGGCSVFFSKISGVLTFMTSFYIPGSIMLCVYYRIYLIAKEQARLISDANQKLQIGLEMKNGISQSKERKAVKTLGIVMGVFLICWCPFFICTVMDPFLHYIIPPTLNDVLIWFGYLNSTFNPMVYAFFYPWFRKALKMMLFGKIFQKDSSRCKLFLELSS
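test system = CHO RD-HGA16 cells bearing hTAAR1 | replication = singlicate | controls = DMSO-only wells and EC80 β-PEA-stimulated wells | reagent = EC80 β-phenethylamine stimulus | read-out basis = percent inhibition of PEA-evoked calcium signal, max/basal emission ratio | schedule = seeding 17-24 h prior, 75-min 37 °C, 30-min RT dye loading | signal = kinetic Fluo-8 calcium fluorescence measurement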
TAAR1 agonist: human TAAR1 agonists, primary screen, Fluo-8 calcium fluorescence, CHO RD-HGA16 cells | Trace amine-associated receptor 1 (Homo sapiens), Q96RJ0 | vehicle wells 0%, saturating PEA agonist 100% | activation, % at 3 µM | actives 0.99% (n = 360,000) | AID 624467, 2012;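 active = activation above the mean activation of all test compounds in the run plus 3 SD, cut at about 38% in these data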
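Test system: RD-HGA16 (CHO) cells co-expressing Gα16 and hTAAR1; dosing: one-point dosing at 3 µM (nominal); timing: 17-24 h seeding, 75 min 37 °C dye, 30 min RT; signal: kinetic Fluo-8 calcium fluorescence; read-out basis: % activation relative to PEA EC100 response; controls: DMSO and PEA EC100; replicates: n 1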
GPR7 antag: GPR7 receptor antagonists, primary screen, cell-based, fluorescence, single concentration | GPR7-expressing cells, fluorescence antagonist assay | inhibition, % at 4.4 µM | actives 1.1% (n = 290,000) | AID 1861, 2009; in the data active = inhibition above about 16%, passing the limit was not always enough;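 note: cells stimulated with the agonist NPW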
TAAR1 ag conf: human TAAR1 agonists, retest of hits, confirmation, Fluo-8 calcium fluorescence, CHO RD-HGA16 cells | shares compounds with TAAR1 agonist | scaled: DMSO 0%, maximal phenethylamine 100% | activation, % at 3 µM | actives 82% (n = 2,400) | AID 651783, 2012;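 active = activation above a cutoff set at the run's mean compound activation plus 3 SD, cut at about 39% in these data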
Ga16 ag counter: nonselective calcium mobilization agonists, CHO-Ga16 cells, counter-screen for hTAAR1 agonist project, cell-based, fluorescence, CHO-Ga16 parental line. shares compounds with TAAR1 agonist. Fluo-8 calcium fluorescence; normalized to maximal ATP response, DMSO zero. activation, % at 3 µM. actives 50% (n = 2,400);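 active = activation above the run cutoff, the mean activation over all tested wells plus 3 SD, cut at about 12% in these data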
TAAR1 desensitize: TAAR1 desensitization by agonist hits, confirmation, counter-screen for TAAR1 agonist project, cell-based, fluorescence, tachyphylaxis | shares compounds with TAAR1 agonist | CHO RD-HGA16 hTAAR1, Fluo-8 calcium, beta-PEA response inhibition | inhibition, % at 3 µM | actives 46% (n = 2,400) | AID 651951, 2012;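 active = inhibition above the run cutoff, the mean inhibition of all test compounds plus 3 SD, cut at about 49% in these data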;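 note: beta-PEA stimulus applied at its EC80; loss of beta-PEA calcium signal after compound pretreatment read as receptor desensitization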
Ga16 antag count: inhibition of ATP-evoked calcium response in CHO-Ga16 cells, counter-screen for TAAR1 agonist project, cell-based, fluorescence. shares compounds with TAAR1 agonist. CHO-Ga16 ATP-induced calcium, Fluo-8 fluorescence. actives 39% (n = 2,400). inhibition, % at 3 µM;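 active = inhibition above the plate's mean compound inhibition plus 3 SD, computed per plate, cut at about 22% in these data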
Numbers stand for hits; - = inactive; . = no result shown. In the library only some 4.6% were active in any assay of this set; here they are far more common.

SMILES	CHO parental Ca	OX1R antag-1	OX1R antag-2	TAAR1 antagonist	TAAR1 agonist	GPR7 antag	TAAR1 ag conf	Ga16 ag counter	TAAR1 desensitize	Ga16 antag count
CCOC(=O)c1c(-c2cccs2)csc1NC(=O)CN1CCOCC1	-	-	-	-	43.9	-	-	38.2	-	35.3
O=C(Nc1ccc(Cn2ccnc2)cc1)c1cccc(C(F)(F)F)c1	.	.	.	-	42	-	57	-	-	-
O=C(Cn1nnc2ccccc2c1=O)NCCc1ccc(Cl)cc1Cl	-	-	-	-	54	-	-	-	-	-
COc1ccc(C(=O)Nc2ccc(Cn3ccnc3)cc2)cc1OC	-	-	-	-	-	-	.	.	.	.
C(=NOCCc1ccccc1)c1cccnc1	.	.	.	.	.	.	.	-	.	-
CCOc1ccc(N(C(=O)c2snc(C(N)=O)c2N)C(CC)C(=O)NC2CCCC2)cc1 (centres undefined)	-	-	-	-	-	-	.	.	.	.
Cc1c(C(=O)N2CCc3ccccc3C2)oc2ccc(S(=O)(=O)N3CC(C)CC(C)C3)cc12 (centres undefined)	-	-	-	.	.	-	.	-	.	-
CCCCN(C)C(=O)c1ccc(Nc2nc(C(N)Cc3ccccc3)cs2)nc1 (centres undefined)	.	.	.	-	48.6	.	72.9	15.5	53.7	32.2
COc1cccc(CNC(=O)[C@H]2CCCN2C(=O)[C@H]2CCCN2C(=O)OC(C)(C)C)c1	.	.	.	-	-	.	.	.	.	.
CCN(CC(=O)Nc1cccc(OC)c1)C(=O)C1CC(=O)N(Cc2ccccc2Cl)C1 (centres undefined)	.	.	.	-	-	.	.	.	.	.
N/C(=N\OCc1ccc([N+](=O)[O-])cc1)c1ccncc1	-	-	-	-	-	-	.	.	.	.
CCn1c2ccccc2c2cc(/C=N/NC(=O)c3ccc(O)cc3)ccc21	-	-	75.6	-	47.2	-	47.3	-	-	-
N=C(N)SCc1ccc(Cl)cc1Cl	-	-	-	-	58	-	87	19	60	-
Cn1c2ccccc2c(=O)c2c(=O)n(C3CCCCC3)c(-c3ccco3)nc21	-	-	-	-	103	-	87	62	-	25
Cc1cccc(Cl)c1NC(=O)N(C)c1ccccc1	.	.	.	-	-	.	.	.	.	.
NC(Cc1ccc(Cl)cc1)c1csc(Nc2ccc(-c3ccccc3)nn2)n1 (centres undefined)	.	.	.	49.4	62.5	.	-	25.1	-	40.4
O=c1c2ccccc2nnn1CCc1ccccc1	.	.	.	-	-	.	.	.	.	.
O=C(N[C@@H](Cc1cccnc1)C(=O)N1CCC[C@H]1C(=O)NC1CCCC1)C1CCCC1	.	.	.	-	-	.	.	.	.	.
N#C/C(=C\c1cccs1)C(=O)c1ccccc1Cl	-	-	-	53.9	58.7	-	52.8	32.6	72.0	59.0
NC(Cc1ccc(F)cc1)c1csc(Nc2ccc(C(F)(F)F)cn2)n1 (centres undefined)	.	.	.	-	74.2	.	49.3	27.1	-	34.9
COc1ccc(C2CC(=O)C(C=NCCN3CCN(C(C)=O)CC3)=C(O)C2)cc1 (centres undefined)	-	-	-	-	-	-	.	.	.	.
Cn1c(=O)c(C(=O)NNC(=O)c2ccccc2F)c(O)c2ccccc21	-	-	-	-	47.9	-	60.4	42.6	-	22.4
CC(C)N1CC(O)=C(c2nc3ccccc3[nH]2)C1=N	-	-	-	-	-	-	.	.	.	.
CC(=O)c1cccc(OCC(O)CNCCc2ccc(Cl)cc2)c1 (centres undefined)	-	-	-	.	.	-	.	-	.	-
Cc1ccc(C(=O)Nc2nc(C(N)Cc3ccc(C(F)(F)F)cc3)cs2)cc1 (centres undefined)	.	.	.	-	65.2	.	51.8	28.6	-	42.5
SMILES	CHO parental Ca	OX1R antag-1	OX1R antag-2	TAAR1 antagonist	TAAR1 agonist	GPR7 antag	TAAR1 ag conf	Ga16 ag counter	TAAR1 desensitize	Ga16 antag count
CCn1c(=O)n(CC)c2cc(N3CCCC3)c(NC(=O)c3ccc(C)cc3)cc21	-	-	-	-	45.8	-	-	-	-	-
CN(C)c1ccc(C(=O)OCC(=O)Nc2ccc(N3CCOCC3)cc2)cc1	-	-	-	-	51	-	-	-	-	-
O=C(O)C1CCCCC1C(=O)NCCCc1ccccc1 (centres undefined)	-	-	-	-	67.9	-	50.0	-	-	-
O=C1C2C3C=CC(C3)C2C(=O)N1c1ccc2ccccc2c1 (centres undefined)	-	-	-	-	-	-	.	.	.	.
COc1ccccc1C(=O)NNC(=S)NC(=O)c1cccs1	-	-	-	-	106.4	-	103.2	76.8	-	37.7
CCCCc1c(-c2ccccc2Br)ncn1CCc1ccccc1OC	.	.	.	83.4	70.4	.	73.4	-	82.5	39.0
O=C(NCCc1ccccc1Cl)[C@@H]1CCCN1C(=O)[C@@H](NS(=O)(=O)c1ccc(F)cc1F)c1ccccc1	.	.	.	55.5	40.9	.	57.0	-	69.3	-
CC(C)[C@H](NC(=O)C1CC1)C(=O)N1CCC[C@H]1C(=O)NCCc1ccccc1Cl	.	.	.	69.0	61.9	.	92.4	-	89.9	-
O=C(CSc1nc2ccccc2c(=O)n1Cc1ccccc1)NCc1ccco1	-	-	-	79	75	-	78	47	65	38
CC(=O)c1ccc(N2CCN(C(=O)c3ccc(NC(=O)C4CCCO4)cc3)CC2)cc1 (centres undefined)	-	-	-	-	-	-	.	.	.	.
O=C(Oc1ccccc1F)c1ccc2c(=O)n3c(nc2c1)CCC3	-	-	-	-	-	.	.	.	.	.
Cc1c(Cl)cccc1NC(=S)N1CCc2ccccc2C1	-	-	-	-	74	-	69	-	-	-
O=C(CCC1CCCN(C(=O)c2ccc3cc[nH]c3c2)C1)NCc1ccc(F)c(F)c1 (centres undefined)	-	-	-	-	-	-	.	.	.	.
